Source: ChEMBL document CHEMBL3272314, “Sturcture-activity relationship of daunorubicin and its peptide derivatives” (J Med Chem, 1976)
Active and inactive are the calls of the source. The calls are words filed in the database; no cut-off is given here.

How the values were obtained:
[1] = biological target: Bacterial DNA-directed RNA polymerase (Bacteria) (UniProt P0A8V2+P0A7Z4+P0A8T7+P0A800); assay: Inhibition of Escherichia coli DNA-dependent RNA polymerase assessed as [3H]UMP incorporation into RNA using calf thymus DNA at 0.12 mM by liquid scintillation counting; type: protein-complex assay
Method in brief: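 E. coli RNA polymerase purified through a high-salt glycerol gradient step, 87 units/ml. Mix: 56 mM Tris-HCl pH 7.8, 1.6 mM MnCl2, 150 mM KCl, 1.6 mM β-mercaptoethanol, 0.6 mM each GTP/ATP/CTP, 0.15 mM [5-3H]-UTP, 0.12 mM P/l calf thymus DNA, drug at 0.12 mM. Started with enzyme at 37°C and sampled over time. TCA-insoluble RNA collected on filters and scintillation counted.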

[2] = Dissociation constant, pKa of the compound; type: physicochemical
[3] = tested on: P388; assay: Antitumor activity against mouse P388 cells allografted in mouse assessed as tumor growth inhibition at 0.25 to 10 mg/kg; type: functional, organism-based
Method in brief: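 Screened by the NCI Drug Research and Development Branch against P388 lymphocytic leukemia in mice. Dosing was daily at 0.25-10.0 mg/kg, given by peritoneal injection in water.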

[4] = Retardation factor of the compound in 10% methanol-chloroform by TLC; type: physicochemical
[5] = Solubility of the compound in H2O at pH >7; type: physicochemical
[6] = Dissociation constant, pKa of the compound in 20% EtOH/H2O; type: physicochemical
[7] = tested on: Salmonidae; assay: Binding affinity to salmon sperm DNA assessed as first order dissociation rate at pH 7.8 by stop-flow technique in presence of 201 mM Na+ ionic strength
Method in brief: (§1)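 Salmon sperm DNA–drug complex preformed without SDS at 6 μM drug and 0.36 mM DNA P/l. Dissociation was started by mixing with 0.2% SDS and followed at 480 nm by stop-flow at 15°C. Buffers were 10 mM MES at pH 6.2 and 1 mM PIPES at pH 7.8, with Na+ set by NaCl. First-order k (sec⁻¹) was taken from rate plots over ≥2.5 half-lives.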

[8] = tested on: Salmonidae; assay: Binding affinity to salmon sperm DNA assessed as first order dissociation rate at pH 6.2 by stop-flow technique in presence of 5 mM Na+ ionic strength; method in brief: as §1
[9] = tested on: Salmonidae; assay: Binding affinity to salmon sperm DNA assessed as first order dissociation rate at pH 7.8 by stop-flow technique in presence of 21 mM Na+ ionic strength; method in brief: as §1
[10] = tested on: Salmonidae; assay: Binding affinity to salmon sperm DNA assessed as first order dissociation rate at pH 6.2 by stop-flow technique in presence of 21 mM Na+ ionic strength; method in brief: as §1
[11] = tested on: Salmonidae; assay: Binding affinity to salmon sperm DNA assessed as first order dissociation rate at pH 7.8 by stop-flow technique in presence of 1 mM Na+ ionic strength; method in brief: as §1

Bacterial DNA-directed RNA polymerase (Bacteria), sequence (P0A7Z4 whole entry partner): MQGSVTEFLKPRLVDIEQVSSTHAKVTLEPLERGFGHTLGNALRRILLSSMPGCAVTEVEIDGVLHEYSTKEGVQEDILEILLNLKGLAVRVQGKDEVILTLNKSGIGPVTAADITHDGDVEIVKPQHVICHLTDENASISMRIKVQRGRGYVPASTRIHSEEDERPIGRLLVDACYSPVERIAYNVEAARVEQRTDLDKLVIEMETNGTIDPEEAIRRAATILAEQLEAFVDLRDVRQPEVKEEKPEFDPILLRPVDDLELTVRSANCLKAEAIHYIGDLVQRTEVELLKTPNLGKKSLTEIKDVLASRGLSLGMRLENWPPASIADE
Bacterial DNA-directed RNA polymerase (Bacteria), sequence (P0A800 2-91 partner limits assumed): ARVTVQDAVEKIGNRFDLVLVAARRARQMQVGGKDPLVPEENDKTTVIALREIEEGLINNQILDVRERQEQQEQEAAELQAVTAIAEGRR
Bacterial DNA-directed RNA polymerase (Bacteria), sequence (P0A8T7 whole entry partner): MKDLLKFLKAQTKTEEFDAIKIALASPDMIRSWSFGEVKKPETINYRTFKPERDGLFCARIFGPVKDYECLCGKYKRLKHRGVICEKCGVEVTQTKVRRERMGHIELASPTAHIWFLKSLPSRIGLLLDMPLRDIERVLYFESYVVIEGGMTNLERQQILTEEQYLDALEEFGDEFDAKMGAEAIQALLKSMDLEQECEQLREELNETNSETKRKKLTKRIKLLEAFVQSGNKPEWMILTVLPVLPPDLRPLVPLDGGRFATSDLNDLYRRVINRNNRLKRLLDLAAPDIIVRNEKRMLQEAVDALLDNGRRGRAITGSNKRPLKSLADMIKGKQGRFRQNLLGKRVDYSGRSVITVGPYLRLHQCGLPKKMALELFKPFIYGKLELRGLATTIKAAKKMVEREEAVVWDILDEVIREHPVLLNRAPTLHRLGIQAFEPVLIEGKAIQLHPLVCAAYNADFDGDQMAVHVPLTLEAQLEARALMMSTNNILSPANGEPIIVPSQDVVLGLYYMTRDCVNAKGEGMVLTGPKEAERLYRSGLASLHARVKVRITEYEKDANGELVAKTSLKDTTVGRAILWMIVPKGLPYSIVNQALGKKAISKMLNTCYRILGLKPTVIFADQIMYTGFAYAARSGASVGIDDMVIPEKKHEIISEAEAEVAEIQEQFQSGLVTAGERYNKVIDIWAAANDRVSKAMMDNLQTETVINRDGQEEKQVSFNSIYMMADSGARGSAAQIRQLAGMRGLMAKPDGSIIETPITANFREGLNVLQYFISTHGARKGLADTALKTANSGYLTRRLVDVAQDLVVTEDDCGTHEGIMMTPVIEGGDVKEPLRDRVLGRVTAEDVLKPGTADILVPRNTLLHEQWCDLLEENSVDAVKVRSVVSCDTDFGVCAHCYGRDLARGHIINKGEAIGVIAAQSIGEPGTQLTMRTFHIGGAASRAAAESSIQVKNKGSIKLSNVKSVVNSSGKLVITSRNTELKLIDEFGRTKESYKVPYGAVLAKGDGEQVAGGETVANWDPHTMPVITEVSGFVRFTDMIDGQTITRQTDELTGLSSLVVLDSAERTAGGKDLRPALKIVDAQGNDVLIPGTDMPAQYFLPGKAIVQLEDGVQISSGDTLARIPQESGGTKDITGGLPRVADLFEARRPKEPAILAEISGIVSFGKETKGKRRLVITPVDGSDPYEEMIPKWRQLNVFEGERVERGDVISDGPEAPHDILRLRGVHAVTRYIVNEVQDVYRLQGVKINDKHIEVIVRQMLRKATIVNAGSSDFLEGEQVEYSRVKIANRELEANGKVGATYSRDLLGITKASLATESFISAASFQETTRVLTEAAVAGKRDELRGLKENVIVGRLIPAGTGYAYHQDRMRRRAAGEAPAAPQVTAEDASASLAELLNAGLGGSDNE
Bacterial DNA-directed RNA polymerase (Bacteria), sequence (P0A8V2 whole entry): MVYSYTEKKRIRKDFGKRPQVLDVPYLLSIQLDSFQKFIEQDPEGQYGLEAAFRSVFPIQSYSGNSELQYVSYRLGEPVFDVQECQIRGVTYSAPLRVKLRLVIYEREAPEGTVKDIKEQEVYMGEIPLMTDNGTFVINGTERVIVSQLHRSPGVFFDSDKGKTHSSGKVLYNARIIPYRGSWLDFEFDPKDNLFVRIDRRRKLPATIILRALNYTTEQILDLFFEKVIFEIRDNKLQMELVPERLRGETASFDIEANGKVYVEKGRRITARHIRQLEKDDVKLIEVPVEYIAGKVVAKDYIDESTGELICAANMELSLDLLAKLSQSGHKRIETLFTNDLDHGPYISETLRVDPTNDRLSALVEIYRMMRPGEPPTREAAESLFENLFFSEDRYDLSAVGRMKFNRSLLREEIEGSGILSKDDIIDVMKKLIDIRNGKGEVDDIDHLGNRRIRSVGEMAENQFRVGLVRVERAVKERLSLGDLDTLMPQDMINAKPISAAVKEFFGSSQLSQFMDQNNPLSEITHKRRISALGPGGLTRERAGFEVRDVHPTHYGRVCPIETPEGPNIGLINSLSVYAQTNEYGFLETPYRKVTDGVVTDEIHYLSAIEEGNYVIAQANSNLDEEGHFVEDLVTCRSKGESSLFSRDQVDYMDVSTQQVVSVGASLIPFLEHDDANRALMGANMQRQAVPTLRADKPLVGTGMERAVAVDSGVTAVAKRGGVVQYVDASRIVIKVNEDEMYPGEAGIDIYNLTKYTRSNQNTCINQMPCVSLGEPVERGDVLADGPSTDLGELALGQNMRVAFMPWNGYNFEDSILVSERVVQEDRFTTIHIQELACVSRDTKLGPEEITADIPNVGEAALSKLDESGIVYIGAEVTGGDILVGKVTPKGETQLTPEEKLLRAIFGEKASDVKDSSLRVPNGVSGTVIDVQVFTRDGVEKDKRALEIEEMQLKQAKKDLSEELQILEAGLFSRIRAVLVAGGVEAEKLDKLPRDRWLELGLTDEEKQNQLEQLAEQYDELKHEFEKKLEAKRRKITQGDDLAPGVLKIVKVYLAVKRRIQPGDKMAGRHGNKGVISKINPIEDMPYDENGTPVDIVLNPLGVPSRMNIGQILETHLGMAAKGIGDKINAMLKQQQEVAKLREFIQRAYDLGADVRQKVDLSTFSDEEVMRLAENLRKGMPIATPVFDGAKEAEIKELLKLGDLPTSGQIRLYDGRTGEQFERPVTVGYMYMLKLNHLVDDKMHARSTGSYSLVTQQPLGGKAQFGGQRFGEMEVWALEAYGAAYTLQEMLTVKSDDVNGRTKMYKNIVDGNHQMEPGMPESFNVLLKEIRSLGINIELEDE

Row | inhibition [1] | pKa [2] | Rf [4] | solubility [5] | pKa [6] | K [7] [s⁻¹] | K [8] [s⁻¹] | K [9] [s⁻¹] | K [10] [s⁻¹] | K [11] [s⁻¹] | Compound | TGI [3]
1 | Active | 7.35 | 0.68 |  |  |  |  |  |  |  | COc1cccc2c1C(=O)c1c(O)c3c(c(O)c1C2=O)C[C@@](O)(C(C)=O)C[C@@H]3O[C@H]1C[C@H](NC(=O)CN(C)C)[C@H](O)[C@H](C)O1 | Active
2 |  |  |  | Insoluble | 7.2 |  |  |  |  |  | CCCN(CCC)CC(=O)N[C@H]1C[C@H](O[C@H]2C[C@](O)(C(C)=O)Cc3c(O)c4c(c(O)c32)C(=O)c2c(OC)cccc2C4=O)O[C@@H](C)[C@H]1O | inactive
3 | Active | 7.39 |  |  |  |  |  |  |  |  | COc1cccc2c1C(=O)c1c(O)c3c(c(O)c1C2=O)C[C@@](O)(C(C)=O)C[C@@H]3O[C@H]1C[C@H](NC(=O)CNC(=O)CN(C)C)[C@H](O)[C@H](C)O1 | Active
4 | Active | 8.99 | 0.17 |  |  | 2.88 | 0.98 | 1.57 | 0.98 | 1.37 | COc1cccc2c1C(=O)c1c(O)c3c(c(O)c1C2=O)C[C@@](O)(C(C)=O)C[C@@H]3O[C@H]1C[C@H](N)[C@H](O)[C@H](C)O1.Cl [DAUNORUBICIN HYDROCHLORIDE] | Active
